# Results: ChEMBL document CHEMBL1156160, “The introduction of P4 substituted 1-methylcyclohexyl groups into Boceprevir: a change in direction in the search for a second generation HCV NS3 protease inhibitor” (Bioorg Med Chem Lett, 2010)
# Key:
# [1] = Inhibition of HCV NS4A tagged recombinant single chain NS3 protease after 15 mins; parameters: species or system Hepacivirus hominis
# [2] = Selectivity for HCV NS3 protease over human neutrophil elastase
# How it was run: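 Ratio of inhibitory activity against human neutrophil elastase to that against HCV protease (HNE/HCV), taken as selectivity. HCV activity was from a continuous protease assay using NS4A-tethered single-chain NS3 serine protease, giving Ki* as the equilibrium constant for reversible covalent binding of the electrophilic ketone to the active-site serine. Compounds were tested as P1-epimer diastereomer mixtures.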
# Hepatitis C virus = test: Antiviral activity against HCV in human hepatoma cells assessed as inhibition of RNA replication by replicon assay; assay type: functional, Hepacivirus hominis
# [3] = Bioavailability in dog; assay type: ADME, organism-based, Canis lupus familiaris; settings: in vivo
# [4] = AUC in monkey at 3 mg/kg, po; assay type: ADME, organism-based, Macaca mulatta; parameters: dose 3 mg/kg, route oral; settings: rhesus monkey, plasma
Ki [1] [nM],Ratio [2],EC90 (Hepatitis C virus) [nM],bioavailability [3] [%],AUC [4] [µM·h],Compound
8,4100,200,,,CC1(NC(=O)N[C@H](C(=O)N2C[C@H]3[C@@H]([C@H]2C(=O)NC(CC2CCC2)C(=O)C(N)=O)C3(C)C)C(C)(C)C)CCCCC1 (stereo not given in full)
30,260,400,,,CC(C)(C)[C@H](NC(=O)NC1(Cc2ccc(O)cc2)CCCCC1)C(=O)N1C[C@H]2[C@@H]([C@H]1C(=O)NC(CC1CC1)C(=O)C(N)=O)C2(C)C (stereo not given in full)
9,470,200,,,CC(C)(C)[C@H](NC(=O)NC1(Cc2cccs2)CCCCC1)C(=O)N1C[C@H]2[C@@H]([C@H]1C(=O)NC(CC1CC1)C(=O)C(N)=O)C2(C)C (stereo not given in full)
5,90,400,,,CC(C)(C)[C@H](NC(=O)NC1(CS(=O)(=O)Cc2ccccc2)CCCCC1)C(=O)N1C[C@H]2[C@@H]([C@H]1C(=O)NC(CC1CC1)C(=O)C(N)=O)C2(C)C (stereo not given in full)
11,620,200,,,CC(C)(C)[C@H](NC(=O)NC1(Cc2nccs2)CCCCC1)C(=O)N1C[C@H]2[C@@H]([C@H]1C(=O)NC(CC1CC1)C(=O)C(N)=O)C2(C)C (stereo not given in full)
24,130,300,,,CC(C)(C)[C@H](NC(=O)NC1(Cc2ccccc2)CCCC1)C(=O)N1C[C@H]2[C@@H]([C@H]1C(=O)NC(CC1CC1)C(=O)C(N)=O)C2(C)C (stereo not given in full)
100,230,2000,,,CC(C)(C)[C@H](NC(=O)NC1(C(=O)c2ccccc2)CCCCC1)C(=O)N1C[C@H]2[C@@H]([C@H]1C(=O)NC(CC1CC1)C(=O)C(N)=O)C2(C)C (stereo not given in full)
9,1100,200,,,CC(C)(C)[C@H](NC(=O)NC1(CS(=O)(=O)c2ccccc2)CCCCC1)C(=O)N1C[C@H]2[C@@H]([C@H]1C(=O)NC(CC1CCC1)C(=O)C(N)=O)C2(C)C (stereo not given in full)
11,2600,400,,,CC(c1ccccc1)C1(NC(=O)N[C@H](C(=O)N2C[C@H]3[C@@H]([C@H]2C(=O)NC(CC2CC2)C(=O)C(N)=O)C3(C)C)C(C)(C)C)CCCCC1 (stereo not given in full)
39,250,300,,,CC(C)(C)[C@H](NC(=O)NC1(Cc2ccncc2)CCCCC1)C(=O)N1C[C@H]2[C@@H]([C@H]1C(=O)NC(CC1CC1)C(=O)C(N)=O)C2(C)C (stereo not given in full)
14,2200,350,34,0.12,CC(C)(C)NC(=O)N[C@H](C(=O)N1C[C@H]2[C@@H]([C@H]1C(=O)NC(CC1CCC1)C(=O)C(N)=O)C2(C)C)C(C)(C)C (stereo not given in full) [BOCEPREVIR]
